Assay results: ChEMBL document CHEMBL1134307, “trans-4-[4-(Methoxyphenyl)cyclohexyl]-1-arylpiperazines: a new class of potent and selective 5-HT(1A) receptor ligands as conformationally constrained analogues of 4-[3-(5-methoxy-1,2,3,4-tetrahydronaphthalen-1-yl)propyl]-1-arylpiperazines” (J Med Chem, 2001)

Assays:
[1] = molecular target: D(2) dopamine receptor (Rattus norvegicus, UniProt P61169); assay: Binding affinity towards dopamine receptor D2 in rat striatal membranes; format: cell membranes, Striatum, Membrane
D(2) dopamine receptor, sequence (P61169 whole entry): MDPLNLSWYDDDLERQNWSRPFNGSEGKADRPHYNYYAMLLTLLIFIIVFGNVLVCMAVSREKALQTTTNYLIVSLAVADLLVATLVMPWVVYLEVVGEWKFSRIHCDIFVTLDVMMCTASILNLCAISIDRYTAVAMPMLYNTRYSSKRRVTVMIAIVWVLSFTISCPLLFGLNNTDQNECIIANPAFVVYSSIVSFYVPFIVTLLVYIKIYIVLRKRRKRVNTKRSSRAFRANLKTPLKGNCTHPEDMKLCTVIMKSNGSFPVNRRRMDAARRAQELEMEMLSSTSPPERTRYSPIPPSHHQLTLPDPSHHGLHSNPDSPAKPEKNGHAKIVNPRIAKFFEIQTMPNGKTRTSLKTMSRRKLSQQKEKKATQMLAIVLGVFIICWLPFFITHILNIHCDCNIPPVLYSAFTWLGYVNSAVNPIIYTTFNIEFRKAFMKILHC

[2] = molecular target: T1, Adrenergic receptor alpha-1 (Rattus norvegicus, UniProt P15823+P23944+P43140); assay: Binding affinity towards alpha-1 adrenergic receptor in rat cortical membranes; format: cell membranes
T1 sequence (P15823 whole entry): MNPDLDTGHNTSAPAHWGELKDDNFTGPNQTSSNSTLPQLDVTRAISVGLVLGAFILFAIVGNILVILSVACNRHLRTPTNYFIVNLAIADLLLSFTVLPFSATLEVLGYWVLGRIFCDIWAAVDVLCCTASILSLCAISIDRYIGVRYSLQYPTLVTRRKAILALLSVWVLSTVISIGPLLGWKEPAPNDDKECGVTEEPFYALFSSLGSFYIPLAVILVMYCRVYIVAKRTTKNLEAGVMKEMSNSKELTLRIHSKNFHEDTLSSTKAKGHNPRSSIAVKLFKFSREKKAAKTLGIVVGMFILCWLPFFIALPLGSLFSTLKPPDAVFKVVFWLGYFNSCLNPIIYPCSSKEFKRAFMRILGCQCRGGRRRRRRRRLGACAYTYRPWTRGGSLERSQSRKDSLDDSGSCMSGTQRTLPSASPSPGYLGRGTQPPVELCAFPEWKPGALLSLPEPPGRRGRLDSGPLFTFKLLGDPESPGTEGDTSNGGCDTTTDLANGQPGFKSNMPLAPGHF
T1 sequence (P23944 whole entry): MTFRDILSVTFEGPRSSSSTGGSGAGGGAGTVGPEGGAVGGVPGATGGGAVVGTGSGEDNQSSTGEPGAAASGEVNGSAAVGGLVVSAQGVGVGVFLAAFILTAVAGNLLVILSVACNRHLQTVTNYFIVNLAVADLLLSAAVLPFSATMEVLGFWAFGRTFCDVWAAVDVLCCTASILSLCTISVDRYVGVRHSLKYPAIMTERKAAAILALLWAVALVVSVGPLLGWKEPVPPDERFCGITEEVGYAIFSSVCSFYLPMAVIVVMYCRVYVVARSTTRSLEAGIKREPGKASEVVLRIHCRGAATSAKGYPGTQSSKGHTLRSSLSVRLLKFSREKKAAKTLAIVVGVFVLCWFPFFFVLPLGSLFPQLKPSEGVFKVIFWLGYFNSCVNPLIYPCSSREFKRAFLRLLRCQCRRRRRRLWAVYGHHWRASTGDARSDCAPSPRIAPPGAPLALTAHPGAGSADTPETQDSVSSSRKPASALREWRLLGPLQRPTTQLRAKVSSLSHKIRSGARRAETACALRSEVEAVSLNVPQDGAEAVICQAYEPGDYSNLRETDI
T1 sequence (P43140 whole entry): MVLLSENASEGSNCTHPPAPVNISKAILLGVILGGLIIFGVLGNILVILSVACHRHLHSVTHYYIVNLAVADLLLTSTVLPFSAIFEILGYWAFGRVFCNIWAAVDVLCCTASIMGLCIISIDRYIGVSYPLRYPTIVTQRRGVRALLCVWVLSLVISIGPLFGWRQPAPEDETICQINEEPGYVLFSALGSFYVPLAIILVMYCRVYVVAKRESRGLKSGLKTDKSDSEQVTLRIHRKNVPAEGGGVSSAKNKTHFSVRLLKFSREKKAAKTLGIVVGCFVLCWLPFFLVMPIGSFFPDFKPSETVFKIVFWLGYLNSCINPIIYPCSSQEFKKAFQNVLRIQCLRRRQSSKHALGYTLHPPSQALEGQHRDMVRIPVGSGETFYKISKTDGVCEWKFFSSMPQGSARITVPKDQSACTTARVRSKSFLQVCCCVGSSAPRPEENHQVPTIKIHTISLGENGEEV

[3] = molecular target: T2, 5-hydroxytryptamine receptor 1A (Rattus norvegicus, UniProt P19327); assay: Binding was determined on 5-hydroxytryptamine 1A receptor in rat hippocampal membranes; format: cell membranes, Hippocampus
T2 sequence (P19327 whole entry): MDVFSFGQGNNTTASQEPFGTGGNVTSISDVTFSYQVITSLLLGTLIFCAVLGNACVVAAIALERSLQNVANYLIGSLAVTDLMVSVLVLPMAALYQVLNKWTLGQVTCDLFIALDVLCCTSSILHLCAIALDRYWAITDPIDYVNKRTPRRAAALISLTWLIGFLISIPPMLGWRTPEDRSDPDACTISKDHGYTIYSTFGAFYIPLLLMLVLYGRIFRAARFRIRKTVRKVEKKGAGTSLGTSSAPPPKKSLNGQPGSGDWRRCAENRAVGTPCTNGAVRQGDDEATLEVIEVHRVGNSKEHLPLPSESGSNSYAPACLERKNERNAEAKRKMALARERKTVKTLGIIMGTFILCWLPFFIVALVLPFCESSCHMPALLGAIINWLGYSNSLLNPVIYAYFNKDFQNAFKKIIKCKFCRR
In short: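 Hippocampus from male Wistar Hannover rats, homogenized in 50 mM Tris pH 7.6, washed, and preincubated 10 min at 37 °C. Ki given as mean ± SEM.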

[4] = Selectivity expressed as a ratio of affinity against Alpha 1b-Adrenoceptor to that of 5-HT1A receptor
[5] = molecular target: T3, 5-hydroxytryptamine receptor 1A (Homo sapiens) (UniProt P08908); assay: Maximal stimulation was expressed as percentage of the maximal 5-HT response in the [35S]GTP-gamma-S, binding assay on 5-hydroxytryptamine 1A receptor; format: functional
T3 sequence (whole entry): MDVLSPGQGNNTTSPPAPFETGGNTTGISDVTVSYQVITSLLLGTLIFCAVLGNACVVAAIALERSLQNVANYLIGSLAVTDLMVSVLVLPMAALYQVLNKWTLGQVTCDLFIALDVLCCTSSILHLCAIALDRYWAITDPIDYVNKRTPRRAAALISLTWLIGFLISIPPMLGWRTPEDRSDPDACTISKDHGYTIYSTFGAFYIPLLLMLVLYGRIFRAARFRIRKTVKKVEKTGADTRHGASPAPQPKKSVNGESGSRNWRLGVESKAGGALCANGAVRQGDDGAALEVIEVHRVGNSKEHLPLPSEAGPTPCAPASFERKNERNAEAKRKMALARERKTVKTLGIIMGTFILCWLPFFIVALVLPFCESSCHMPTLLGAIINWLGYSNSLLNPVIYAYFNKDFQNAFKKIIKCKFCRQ
In short: (§1)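 Membranes of HeLa cells expressing human 5-HT1A, in 20 mM HEPES, 3 mM MgCl2, 120 mM NaCl pH 7.4. Preincubated 20 min at 30 °C with 30 µM GDP and drug (0.1 nM–100 µM) or 5-HT as reference curve. [35S]GTPγS (200–250 pM) then added for 30 min at 30 °C. Nonspecific binding with 10 µM GTPγS. Curves fitted by ALLFIT to give Emax and pD2 (−log EC50).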

[6] = Selectivity expressed as a ratio of affinity against Alpha 1d-Adrenoceptor to that of 5-HT1A receptor
[7] = molecular target: T3, 5-hydroxytryptamine receptor 1A (Homo sapiens); assay: Potency (pD2) for the stimulation of [35S]GTP-gamma-S, binding on 5-hydroxytryptamine 1A receptor; format: functional; in short: as §1
[8] = Selectivity expressed as a ratio of affinity against Alpha 1A-Adrenoceptor to that of 5-HT1A receptor
[9] = molecular target: T4, 5-hydroxytryptamine receptor 1A (Rattus norvegicus) (UniProt P19327); assay: Agonistic activity (induction of forepaw treading in rats)on postsynaptic 5-hydroxytryptamine 1A receptor while iv administration; format: functional, organism-based
T4 sequence (whole entry): T2 sequence (P19327 whole entry)
In short: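 Male Sprague Dawley rats (175–200 g), iv injection; vehicle DMF 20% v/v plus Tween 80 10% v/v in water, or water for the reference agonist. Rats placed singly 10–15 min beforehand, 4–8 per dose. A blind observer scored fore-paw treading in 30 s sessions every 3 min from 3 to 15 min.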

Row | Structure (SMILES) | Ki [1] [nM] | Ki [2] [nM] | Ki [3] [nM] | further results
1 | COc1cccc(C2CCC(N3CCN(c4cccc5ccccc45)CC3)CC2)c1 (trans isomer) | 70 | 470 | 0.22 | –
2 | COc1cccc(C2=CCC(N3CCN(c4cccc5ccccc45)CC3)CC2)c1 (stereo unspecified) | 327 | 986 | 15 | –
3 | COc1cccc(C2CCC(N3CCN(c4ccccc4OC)CC3)CC2)c1 (stereo in doubt; trans) | – | – | – | Selectivity [4]: 206; Emax [5]: 26.5%; Selectivity [6]: 21; pD2 [7]: 9.91; Selectivity [8]: 24
4 | COc1cccc(C2CCC(N3CCN(c4cccc5ccccc45)CC3)CC2)c1 (stereo in doubt) | 1310 | 5540 | 74 | –
5 | COc1cccc(C2CCC(N3CCN(c4ccccc4)CC3)CC2)c1 (stereo in doubt; trans) | 910 | 730 | 0.026 | –
6 | COc1cccc(C2CCC(NCCOc3ccccn3)CC2)c1 (stereo in doubt) | – | – | – | Selectivity [4]: 88; Emax [5]: 82%; Selectivity [6]: 37; pD2 [7]: 7.46; Selectivity [8]: 53
7 | COc1ccc(C2CCC(N3CCN(c4ccccn4)CC3)CC2)cc1 (stereo in doubt) | 787 | 786 | 94 | –
8 | COc1cccc2c1CCC/C2=C\CCN1CCN(c2ccccn2)CC1 | 125 | 60 | 0.31 | –
9 | COc1cccc(C2CCC(N3CCN(c4ccccn4)CC3)CC2)c1 (cis isomer) | > 850 | 783 | 815 | –
10 | COc1ccc(C2CCC(N3CCN(c4ccccn4)CC3)CC2)cc1 (trans isomer) | 792 | 847 | 0.046 | –
11 | COc1ccccc1C1CCC(N2CCN(c3ccccn3)CC2)CC1 (stereo in doubt; cis) | 2120 | 712 | 480 | –
12 | COc1ccccc1C1CCC(N2CCN(c3ccccn3)CC2)CC1 (stereo in doubt; trans) | 243 | 303 | 0.2 | –
13 | COc1cccc(C2CCC(N3CCN(c4ccccn4)CC3)CC2)c1 (trans isomer) | – | – | – | Selectivity [4]: 265; Emax [5]: 95.9%; Selectivity [6]: 590; ED50 [9]: 0.721 µg/kg; pD2 [7]: 9.28; Selectivity [8]: 165
14 | COc1ccc2c(c1)CCC(CNCCOc1ccccn1)C2 (stereo unspecified) | > 850 | > 850 | 59 | –
15 | COc1cccc(C2CCC(N3CCN(c4ccccc4OC)CC3)CC2)c1 (stereo in doubt; cis) | 668 | 1050 | 79.6 | –
16 | COc1cccc(CCCCNCCOc2ccccn2)c1 | > 850 | 733 | 39 | –
17 | COc1cccc(C2=CCC(N3CCN(c4ccccc4)CC3)CC2)c1 (stereo unspecified) | 2190 | 5160 | – | –
18 | COc1cccc(CCCCN2CCN(c3ccccn3)CC2)c1 | 750 | 467 | 23 | –
19 | COc1cccc(C2CCC(NCCOc3ccccn3)CC2)c1 (cis isomer) | 783 | – | 373 | –
20 | COc1ccc2c(c1)CCC(CN1CCN(c3ccccn3)CC1)C2 (stereo unspecified) | > 850 | 585 | 676 | –
21 | COc1cccc(C2CCC(N3CCN(c4ccccc4)CC3)CC2)c1 (stereo in doubt; cis) | 2380 | 2250 | 183 | –
22 | COc1cccc(C2=CCC(N3CCN(c4ccccc4OC)CC3)CC2)c1 (stereo unspecified) | 2930 | 408 | 7.1 | –
23 | CCCN(CCC)C1CCc2cccc(O)c2C1 (stereo unspecified) | – | – | – | Emax [5]: 100%
24 | COc1cccc2c1CCC/C2=C\CCNCCOc1ccccn1 | > 850 | > 850 | 0.71 | –
25 | COc1ccc2c(c1)CC(CCN1CCN(c3ccccn3)CC1)CC2 (stereo unspecified) | 1730 | 117 | 0.16 | –
26 | COc1cccc(C2=CCC(N3CCN(c4ccccn4)CC3)CC2)c1 (stereo unspecified) | 1220 | 512 | 536 | –
